Rev-erbA mod: Rev-erb alpha (human) modulation | P20393 | Rev-erbα–FITC-DNA binding, fluorescence polarization, 90 min | activity, % at 10 µM | 370,000 compounds, 0.79% hits;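 active = activity above about 14%, limit read from the data; passing the limit was not always enough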;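 also: 0% = DMSO wells with 35 nM protein and 100% = DMSO wells with 750 nM protein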
Target sequence (P20393 whole entry, looked up): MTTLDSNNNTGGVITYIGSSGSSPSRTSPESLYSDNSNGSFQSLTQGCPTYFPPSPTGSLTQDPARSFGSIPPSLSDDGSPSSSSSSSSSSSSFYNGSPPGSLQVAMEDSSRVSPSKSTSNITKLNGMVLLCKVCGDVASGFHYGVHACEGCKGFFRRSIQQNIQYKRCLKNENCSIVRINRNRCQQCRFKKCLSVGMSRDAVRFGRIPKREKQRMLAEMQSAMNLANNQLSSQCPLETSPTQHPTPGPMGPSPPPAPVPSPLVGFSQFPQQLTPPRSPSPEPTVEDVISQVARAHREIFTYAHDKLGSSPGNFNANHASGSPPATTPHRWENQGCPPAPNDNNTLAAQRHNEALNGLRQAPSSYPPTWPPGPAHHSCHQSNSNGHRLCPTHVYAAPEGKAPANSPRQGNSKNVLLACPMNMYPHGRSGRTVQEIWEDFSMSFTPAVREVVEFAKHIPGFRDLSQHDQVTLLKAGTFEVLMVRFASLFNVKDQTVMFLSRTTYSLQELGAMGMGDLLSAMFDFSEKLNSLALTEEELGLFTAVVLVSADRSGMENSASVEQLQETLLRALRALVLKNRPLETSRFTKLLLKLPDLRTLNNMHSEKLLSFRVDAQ
NR2E3 ag-1: human photoreceptor-specific nuclear receptor agonism; Q9Y5X4; CHO-S Gal4-NCOR/VP16-NR2E3 two-hybrid, luciferase; inhibition of corepressor binding, % at 3.98 µM; 360,000 compounds, 0.35% hits; AID 602229;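 active = inhibition above the mean of all tested compounds plus 3 SD, cut at about 70% in these data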;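 also: 0% = DMSO with NR2E3 transfected cells and 100% = cells lacking NR2E3 construct; higher means lower luciferase signal from less NR2E3 corepressor binding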
PG9 binder: binds the HIV-1 gp120 antibody PG9. inhibition, % at 6.7 µM. 360,000 compounds, 0.43% hits. TR-FRET gp120-PG9 antibody binding; in the data active = inhibition above about 8.5%
NR2E3 ag-2: activates human photoreceptor nuclear receptor NR2E3; Q9Y5X4; GST-NR2E3/biotin-RetCOR TR-FRET, 1536-well; inhibition of corepressor binding, % at 4.78 µM; 320,000 compounds, 0.12% hits; AID 2300;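 active = percent inhibition above the cutoff of mean plus 3 SD of all tested compounds, set per screening campaign, cut at about 20% in these data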;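 also: 0% = DMSO wells and 100% = biotin wells as full block of FRET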
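Assay system: NR2E3–RetCOR corepressor complex. Quantity: 1.35 nM GST-NR2E3. Buffer or medium: pH 7.5 Tris-based buffer. Reagent: biotinylated RetCOR corepressor at 7 nM final. Schedule: 5 h at 4 °C. Detection: TR-FRET, emission read at 617 and 671 nm. Replicates: one well per compound, singlicate testing.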
NR2E3 ag confirm: confirmation of human NR2E3 agonists. 2,300 compounds, 51% hits. inhibition, % at 3.98 µM. shares compounds with NR2E3 ag-1. CHO-S mammalian two-hybrid NR2E3-NCOR, luciferase luminescence. AID 624378;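 active = average inhibition above a cutoff equal to the mean inhibition of all tested compounds plus one SD, cut at about 70% in these data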;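 also: 0% = DMSO in NR2E3 cells and 100% = DMSO in cells lacking NR2E3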
GAL4-VP16 luc: GAL4-VP16 reporter inhibition in NR2E3 agonist counterscreen; shares compounds with NR2E3 ag-1; CHO-S GAL4-VP16 luciferase reporter, luminescence; inhibition, % at 3.98 µM; 2,300 compounds, 29% hits;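 active = mean inhibition above a cutoff equal to the average over all tested compounds plus one standard deviation, cut at about 70% in these data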;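 also: luciferase from a UAS reporter driven by GAL4-VP16 transactivation; 0% = DMSO with VP16-transfected cells and 100% = DMSO with cells lacking VP16; higher means less reporter light so more repression of VP16 activity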
Active calls of the source: *; . = not tested or not shown. Hits are enriched below; roughly 1.5% of the tested compounds scored in any of these assays.

SMILES	Rev-erbA mod	NR2E3 ag-1	PG9 binder	NR2E3 ag-2	NR2E3 ag confirm	GAL4-VP16 luc
COC(=O)[C@@H]1C[C@@]2(c3ccccc3)c3ccccc3N(S(=O)(=O)c3ccccc3)[C@H]2N1C(=O)CNC1CCCCC1	2.5	.	.	.	.	.
CC(C)C[C@@H](CN1CCC[C@@H]1CN1C(=S)NC[C@@H]1Cc1ccc(O)cc1)N1C[C@H](Cc2ccccc2)N(CCc2ccccc2)C1=S	.	53.4	.	.	-3.2	24.9
COc1ccc(CN(C)Cc2nc(Cc3cccc(F)c3)no2)c2cccnc12	-3.5	80.4*	-1.8	3.4	92.4*	80.7*
Cc1ccc(S(=O)(=O)Nc2cccc3cccnc23)cc1	5.5	96.7*	0.1	2.0	45.7	4.8
Cc1ccc(OCc2nnc(NC(=O)c3cccnc3)s2)cc1	1.5	-20.3	2.6	-0.7	.	.
COc1ccccc1Sc1nc(-c2ccccn2)ncc1OC	3.4	78.0*	-2.5	-3.5	44.8	-0.9
CC(C)CN1C(=O)N2Cc3ccccc3C2CS1(=O)=O (stereo not given)	-1.6	.	.	.	.	.
Cc1ccc(-n2nnnc2-c2cnc(N3CCCC3)nc2C(F)(F)F)cc1	0.0	9.3	2.2	-3.1	.	.
COc1cc(OC)cc(C(=O)N=c2sc3ccccc3n2C)c1	15.9	-30.0	2.1	2.2	.	.
NC[C@H]1O[C@H](O[C@@H]2[C@H](O)[C@@H](O[C@H]3O[C@H](CO)[C@@H](O)[C@H](N)[C@H]3O)[C@H](N)C[C@@H]2N)[C@H](O)[C@@H](O)[C@@H]1O	0.2	.	.	.	.	.
OCCCNc1cc(-c2ccnc(Nc3cccc(Cl)c3)n2)ccn1	-6.1	99.4*	-1.5	-0.3	100.0*	95.0*
Cc1cccc(-n2c(-c3ccc(Br)o3)n[nH]c2=S)c1	-3.5	-37.4	2.8	-0.2	.	.
COc1cnc(-c2ccccn2)nc1Sc1ccc(C)cc1	-5.1	94.0*	1.7	0.7	42.0	29.7
Cc1ccc(OCCNS(=O)(=O)c2ccc(N3CCCC3=O)cc2)cc1C	-1.8	93.5*	-0.7	6.4	97.8*	85.2*
CCCCCCCCNc1ncnc2ccccc12	.	91.6*	.	0.1	98.8*	91.6*
Cc1ccc([C@@H]2CC=C(C(=O)O)[C@H](c3ccc(C(C)(C)C)cc3)N2S(=O)(=O)c2ccc(C)cc2)cc1	-7.9	97.8*	-1.1	.	88.1*	41.1
CCOC(=O)c1cc2c(nc1NC(=S)Nc1ccccc1)CC(C)(C)OC2	-2.4	5.6	-5.1	3.6	.	.
COc1ccccc1CNc1nc(NCc2ccccc2)nc2ccsc12	-3.9	61.6	0.6	.	51.9	48.8
Cc1ccccc1OCCCCc1c(C)n[nH]c1C	5.0	70.7*	-0.6	2.5	91.5*	60.4
COC(=O)c1cc(S(=O)(=O)N2CCC(c3ccccc3)C2)c[nH]1 (stereo not given)	2.5	32.7	-0.5	3.0	.	.
OC(c1ccccc1)(c1ccccc1)C1CCN(CCCNc2ccccc2F)CC1	-2.5	.	.	.	.	.
Brc1ccc2ncnc(NCc3ccccc3)c2c1	-1.4	65.3	-0.3	2.3	90.5*	85.0*
Cc1ccc(OCCNS(=O)(=O)c2ccc(N3CCCC3=O)cc2)cc1	0.6	61.0	-1.7	1.7	85.5*	72.3*
CCn1c(SCC(=O)c2ccc(-c3ccccc3)cc2)nnc1-c1ccccc1OC	-1.0	.	.	.	.	.
Cc1ccc(S(=O)(=O)N2[C@@H](c3ccc(C(C)(C)C)cc3)C(C(=O)O)=CC[C@H]2c2ccc(Cl)cc2)cc1	-7.8	99.1*	-3.4	.	98.7*	66.1
SMILES	Rev-erbA mod	NR2E3 ag-1	PG9 binder	NR2E3 ag-2	NR2E3 ag confirm	GAL4-VP16 luc
O=C(NC1CC[C@@]23CCCN2C(=O)CCC[C@H]3C1)c1ccccc1 (stereo not given in full)	-7.5	.	.	.	.	.
Cc1ccc(S(=O)(=O)N(C)C)cc1NC(=O)C(C)N(C)Cc1sccc1C (stereo not given)	-1.6	60.1	-2.0	0.2	36.8	30.7
CCN(CC)C(=O)c1oc2ccc(S(=O)(=O)N3CC(C)CC(C)C3)cc2c1C (stereo not given)	6.4	93.5*	-1.9	2.7	91.4*	72.5*
O=C(Nc1ccc(F)cc1)OCCN1C(=O)CCC12CCC(c1ccccc1)CC2 (stereo not given)	9.9	.	.	.	.	.
COc1ccc(CNC(=O)c2ccc(N3CCC4(CC3)CC(c3ccc(Cl)cc3)=NO4)c(NC(=O)c3ccccc3)c2)cc1	3.2	-11.5	-0.8	-4.3	.	.
O=C(O)c1ccc(N=NNc2cccc([N+](=O)[O-])c2)cc1	8.4	-113.0	-2.6	0.6	.	.
NC(=O)c1cc[n+](CC2=C(C(=O)O)N3C(=O)[C@H](NC(=O)C(c4ccccc4)S(=O)(=O)[O-])C3SC2)cc1 (stereo not given in full)	2.8	.	.	.	.	.
CC(C)N=C(N)N=C(N)Nc1ccc(Cl)cc1	-5.0	89.1*	-2.0	3.0	87.8*	60.0
Cc1ccc(-c2ccc(S(=O)(=O)Nc3cccnc3)cc2)cc1	2.0	64.8	-1.6	1.8	83.6*	69.2
CN(C)S(=O)(=O)N1CCC(Oc2ccc(C(=O)N3C[C@H]4CC[C@H]3C4)cc2)CC1	0.2	60.2	-1.2	-0.3	8.4	14.7
COc1ccc(C2CCc3cc4c(cc3C2=NO)OCO4)cc1OC (stereo not given)	-2.0	67.2	-1.9	.	39.1	44.4
O=c1c(/C=N/OCc2ccc(Cl)cc2Cl)c[nH]n1-c1cccc(Cl)n1	-5.7	62.3	0.6	4.4	98.4*	64.3
Cn1c(Cc2cccs2)nnc1SCC(=O)Nc1ccc2cn[nH]c2c1	2.6	.	.	.	.	.
CCCCC(CC)COC(=O)c1ccc(Nc2nc(Nc3ccc(C(=O)OCC(CC)CCCC)cc3)nc(Nc3ccc(C(=O)OCC(CC)CCCC)cc3)n2)cc1 (stereo not given)	7.2	.	.	.	.	.
COc1ccc(OCc2nn3c(-c4cccc(OC)c4)nnc3s2)cc1	-1.0	-11.9	-1.9	-1.6	.	.
Cc1ccc(Sc2cc(C)nc(-c3ccccn3)n2)cc1	4.9	85.8*	0.3	-2.1	-6.4	-23.9
COc1ccc(NC(=O)C2Cc3c(-c4ccc(NC(C)=O)cc4)ccnc3O2)cc1OC (stereo not given)	2.9	0.7	-0.5	.	.	.
CCC(NC(=O)Nc1nnc(C(F)(F)F)s1)(C(F)(F)F)C(F)(F)F	-5.1	104.3*	0.4	4.6	97.3*	90.4*
NNc1nc2c(-c3cccc(C(F)(F)F)c3)nnn2c2ccccc12	0.7	-13.2	-0.6	.	.	.
Cc1nc(NC(C)c2ccccc2)c2oc3ccccc3c2n1 (stereo not given)	-0.1	62.1	0.0	0.5	80.8*	66.1
Cc1cc2n(n1)C(c1ccc3c(c1)OCO3)Nc1c(C)cccc1-2 (stereo not given)	9.7	-23.5	-0.4	-1.8	.	.
CCCCCN1CCCCC(NC(=O)c2ccc(F)c(F)c2)C1=O (stereo not given)	1.9	.	.	.	.	.
Cc1ccc(Nc2nc3ccccc3n3nnnc23)cc1	-1.2	-81.5	4.6	1.2	.	.
C=CCn1c(C)cc(C(=O)COc2ccc(C)nc2[N+](=O)[O-])c1C	-1.8	71.4*	-0.7	-0.2	71.1*	52.9
CCCc1nc2c(=O)n(C)c(=O)nc-2n(C)n1	-26.5	104.5*	-1.2	.	100.6*	85.5*
N#CCc1ccc(NS(=O)(=O)c2ccc(C3CCCCC3)cc2)cc1	-3.7	76.1*	-4.3	5.0	92.3*	72.2*
COc1cccc(NC(=O)Cn2nnc(C(=O)Nc3ccccc3)c2N)c1	0.3	-21.5	-0.8	-2.5	.	.
